Laboratory results reported in ChEMBL document CHEMBL4627265, “Optimization of 8-oxoadenines with toll-like-receptor 7 and 8 activity” (Bioorg Med Chem Lett, 2020).
pEC50: −log10 of the molar value. The source made the active and inactive calls. No cut-off for these calls is given here.

How the values were obtained:
Format in all cases: cell-based
[1] = biological target: T1, Toll-like receptor 8 (Homo sapiens) (UniProt Q9NR97); experiment: Agonist activity at TLR8 in human PBMC assessed as induction of myeloid dendritic cell maturation by measuring CD86 level at 0.1 uM after 6 hrs by flow cytometry
T1 sequence (whole entry): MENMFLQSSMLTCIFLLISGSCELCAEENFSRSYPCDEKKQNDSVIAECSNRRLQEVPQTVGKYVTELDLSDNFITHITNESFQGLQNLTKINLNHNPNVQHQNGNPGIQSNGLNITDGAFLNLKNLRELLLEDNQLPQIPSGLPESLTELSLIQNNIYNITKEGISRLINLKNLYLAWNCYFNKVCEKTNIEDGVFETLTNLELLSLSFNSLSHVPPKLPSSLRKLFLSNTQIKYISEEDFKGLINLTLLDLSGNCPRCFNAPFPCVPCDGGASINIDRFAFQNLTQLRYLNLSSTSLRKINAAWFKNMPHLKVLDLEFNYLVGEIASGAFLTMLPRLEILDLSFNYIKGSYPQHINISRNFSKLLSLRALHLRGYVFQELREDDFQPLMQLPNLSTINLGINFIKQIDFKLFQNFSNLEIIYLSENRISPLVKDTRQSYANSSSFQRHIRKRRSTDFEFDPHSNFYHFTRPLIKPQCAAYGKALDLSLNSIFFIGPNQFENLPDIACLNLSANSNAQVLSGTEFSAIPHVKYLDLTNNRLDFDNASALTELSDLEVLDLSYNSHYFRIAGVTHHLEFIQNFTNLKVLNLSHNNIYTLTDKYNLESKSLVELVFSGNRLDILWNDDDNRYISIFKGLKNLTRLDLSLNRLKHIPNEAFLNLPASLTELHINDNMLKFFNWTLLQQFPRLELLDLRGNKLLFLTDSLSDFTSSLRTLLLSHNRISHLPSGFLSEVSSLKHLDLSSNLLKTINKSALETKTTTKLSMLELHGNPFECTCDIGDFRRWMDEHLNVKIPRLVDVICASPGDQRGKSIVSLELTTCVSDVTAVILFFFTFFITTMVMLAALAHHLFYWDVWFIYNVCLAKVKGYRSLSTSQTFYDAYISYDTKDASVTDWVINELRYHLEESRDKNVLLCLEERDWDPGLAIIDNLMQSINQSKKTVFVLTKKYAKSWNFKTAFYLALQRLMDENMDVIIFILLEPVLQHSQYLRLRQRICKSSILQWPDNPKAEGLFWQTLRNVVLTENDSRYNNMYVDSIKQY
Method in brief: (§1)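 hPBMCs stimulated 6 h at a single 0.1 μM dose; HLA-DR, MHC-I, CD80 and CD86 on mDCs and pDCs measured by flow cytometry, expressed as fold change versus unstimulated cells. Mean ± SD of three independent experiments in three different donors.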

Toll-like receptor 7 = biological target: T2, Toll-like receptor 7 (Homo sapiens, UniProt Q9NYK1); experiment: Agonist activity at human TLR7 expressed in HEK293 cells assessed as induction of NFKappaB activity after 24 hrs by SEAP reporter gene assay
T2 sequence (Q9NYK1 whole entry): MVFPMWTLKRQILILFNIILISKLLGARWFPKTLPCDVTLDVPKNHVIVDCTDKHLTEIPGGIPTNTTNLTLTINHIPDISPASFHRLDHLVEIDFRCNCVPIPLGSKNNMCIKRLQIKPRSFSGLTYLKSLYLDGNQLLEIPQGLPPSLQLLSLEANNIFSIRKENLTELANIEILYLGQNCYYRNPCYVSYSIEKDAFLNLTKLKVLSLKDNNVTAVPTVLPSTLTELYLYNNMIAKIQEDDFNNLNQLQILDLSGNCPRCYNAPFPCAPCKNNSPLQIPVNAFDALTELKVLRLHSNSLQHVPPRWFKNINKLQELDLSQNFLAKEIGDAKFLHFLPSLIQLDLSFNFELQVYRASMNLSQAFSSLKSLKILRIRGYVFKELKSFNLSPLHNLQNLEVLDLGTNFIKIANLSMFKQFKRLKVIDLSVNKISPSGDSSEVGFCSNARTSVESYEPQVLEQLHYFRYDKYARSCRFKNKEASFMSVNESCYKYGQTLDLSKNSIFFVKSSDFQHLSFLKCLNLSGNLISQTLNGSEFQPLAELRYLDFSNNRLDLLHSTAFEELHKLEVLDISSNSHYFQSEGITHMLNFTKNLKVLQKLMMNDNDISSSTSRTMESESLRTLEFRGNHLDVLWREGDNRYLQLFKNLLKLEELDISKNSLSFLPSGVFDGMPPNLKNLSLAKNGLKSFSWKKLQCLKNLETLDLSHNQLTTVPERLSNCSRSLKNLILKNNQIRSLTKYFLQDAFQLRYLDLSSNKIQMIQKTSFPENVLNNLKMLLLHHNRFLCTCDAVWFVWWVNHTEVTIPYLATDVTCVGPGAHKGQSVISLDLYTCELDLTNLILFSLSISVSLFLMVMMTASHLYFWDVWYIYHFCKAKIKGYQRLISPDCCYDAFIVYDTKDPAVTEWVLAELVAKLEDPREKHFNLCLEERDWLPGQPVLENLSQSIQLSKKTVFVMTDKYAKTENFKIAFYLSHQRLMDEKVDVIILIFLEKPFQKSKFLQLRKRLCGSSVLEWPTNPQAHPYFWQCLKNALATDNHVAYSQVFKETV
Method in brief: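 HEK293 cells stably transfected with hTLR7 or hTLR8 plus an NFκB-driven SEAP reporter, treated 24 h with compound over a μM range; SEAP secretion read out. EC50 as mean ± SD of three (TLR7) or four (TLR8) independent experiments.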

[2] = biological target: T1, Toll-like receptor 8 (Homo sapiens); experiment: Agonist activity at TLR8 in human PBMC assessed as induction of myeloid dendritic cell maturation by measuring CD80 level at 0.1 uM after 6 hrs by flow cytometry; method in brief: as §1
[3] = biological target: T1, Toll-like receptor 8 (Homo sapiens); experiment: Agonist activity at TLR8 in human PBMC assessed as induction of myeloid dendritic cell maturation by measuring HLA-DR level at 0.1 uM after 6 hrs by flow cytometry; method in brief: as §1
[4] = biological target: T3, Toll-like receptor 7 (Homo sapiens) (UniProt Q9NYK1); experiment: Agonist activity at TLR7 in human PBMC assessed as induction of plasmacytoid dendritic cell maturation by measuring CD86 level at 0.1 uM after 6 hrs by flow cytometry; method in brief: as §1
T3 sequence (whole entry): T2 sequence (Q9NYK1 whole entry)

[5] = biological target: T3, Toll-like receptor 7 (Homo sapiens); experiment: Agonist activity at TLR7 in human PBMC assessed as induction of plasmacytoid dendritic cell maturation by measuring HLA-DR level at 0.1 uM after 6 hrs by flow cytometry; method in brief: as §1

**Q.** Which results are given for Nc1nc(OCCCCO)nc2c1[nH]c(=O)n2CC1CCNCC1?
**A.** Activity [1]: inactive; pEC50 (Toll-like receptor 7): < 3.30; Activity [2]: inactive; Activity [3]: inactive; Activity [4]: inactive; Activity [5]: inactive
